# From PubChem BioAssay
# The source made the active and inactive calls.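 The calls were made as follows, unless noted: active = visual image review flags a hit and inhibition of aggregation exceeds 20%; inconclusive = visual hit but inhibition at or below 20%; inactive = no hit on visual image review.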
# Legend:
# [1] = inhibitors of TNFa-induced NFkB p65 translocation, primary screen, imaging, HUVEC, MLSMR starter and 10KST1 sets (AID 438;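 active = inhibition above 20% together with a positive visual image hit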;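 also: compound added about 3h40 before a 20 min TNFalpha stimulation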;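 as to inhibition: signal is the nuclear over cytoplasmic p65 intensity ratio per well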); settings: HUVEC TNFa-induced p65 nuclear translocation; cell count: measured here: nuclei count (cytotoxicity indicator), at 2.08 µM; inhibition: at 2 µM, stronger effect = higher value, 0% TNFa-plus-vehicle, 100% no-TNFa wells
# [2] = reduction of polyQ htt aggregates in cells – imaging, exon1htt(103Q)mCFP cells, high-content imaging, primary screen (AID 483); settings: exon1htt(103Q)mCFP cell line, aggregate imaging, at 2 µM; inhibition of aggregation: stronger effect = higher value; nuclei count: measured here: cell count, toxicity;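 also: compound exposure lasted 3 days before fixation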;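 as to nuclei count: percent of the per-plate median nuclei count of sample wells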
# [3] = endothelial E-selectin expression blockers – imaging, HUVEC, immunofluorescence, MLSMR starter and 10KST1 sets, primary screen (AID 487;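 active = visually confirmed hit in the image check and inhibition above 20%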;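 as to inhibition: signal is fraction of cell area covered by stained E-selectin grains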;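 as to nuclei count: 100% = median nuclei count of all wells on the same plate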); settings: HUVEC TNFalpha-induced E-selectin immunofluorescence imaging, at 2 µM; inhibition: stronger effect = higher value; nuclei count: measured here: cell number, toxicity
# [4] = target: Voltage-gated potassium channel subunit beta-2 (Rattus norvegicus) (UniProt P62483); assay: inhibitors of rat Kvbeta2 reductase activity – biochemical, NADPH fluorescence, primary screen (AID 622;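 active = fluorescence slope higher than the sample average by over 3 SD, cut at about -0.22 in these data, passing the limit was not always enough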;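 also: slope of raw intensity against log time taken from 70 to 1610 s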); settings: recombinant KvBeta, 4-cyanobenzaldehyde reduction, at 10 µM, stronger effect = higher value
# Voltage-gated potassium channel subunit beta-2 (Rattus norvegicus), sequence (P62483 whole entry, looked up): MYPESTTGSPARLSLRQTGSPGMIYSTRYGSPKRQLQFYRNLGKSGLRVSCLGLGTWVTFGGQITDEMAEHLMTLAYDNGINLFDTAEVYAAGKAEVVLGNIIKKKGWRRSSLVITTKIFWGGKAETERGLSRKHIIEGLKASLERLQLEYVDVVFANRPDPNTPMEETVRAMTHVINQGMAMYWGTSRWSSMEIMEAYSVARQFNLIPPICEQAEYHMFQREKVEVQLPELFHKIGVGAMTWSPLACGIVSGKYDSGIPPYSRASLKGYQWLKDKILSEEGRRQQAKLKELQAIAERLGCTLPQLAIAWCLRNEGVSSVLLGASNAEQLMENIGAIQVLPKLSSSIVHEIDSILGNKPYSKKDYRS
# [5] = target: Voltage-gated potassium channel subunit beta-2 (Rattus norvegicus) (UniProt P62483); assay: enhancers of rat Kvbeta2 NADPH turnover – biochemical, NADPH fluorescence, primary screen (AID 623;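 active = NADPH fluorescence slope more negative than the mean of all samples by about 3 SD, 99.7% confidence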;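 also: fluorescence intensity change per second fitted from 20 to 320 s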); settings: Recombinant KvBeta, NADPH fluorescence decrease slope, 10 min; at 10 µM; stronger effect = lower value
# [6] = target: Muscarinic acetylcholine receptor M4 (Homo sapiens) (UniProt P08173); assay: M4-linked GIRK flux change, two-sided – cell-based, HEK293 M4/GIRK, thallium flux, BTC-AM, M4 allosteric agonist project, primary screen (AID 625;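 active = fluorescence slope after compound addition differing from the mean of all tested samples at 99.7% confidence, mostly higher but some lower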;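 also: thallium influx through GIRK channels coupled to M4 in HEK293 cells with BTC-AM dye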); settings: at 10 µM, actives lie on both sides
# Muscarinic acetylcholine receptor M4 (Homo sapiens), sequence (P08173 whole entry, looked up): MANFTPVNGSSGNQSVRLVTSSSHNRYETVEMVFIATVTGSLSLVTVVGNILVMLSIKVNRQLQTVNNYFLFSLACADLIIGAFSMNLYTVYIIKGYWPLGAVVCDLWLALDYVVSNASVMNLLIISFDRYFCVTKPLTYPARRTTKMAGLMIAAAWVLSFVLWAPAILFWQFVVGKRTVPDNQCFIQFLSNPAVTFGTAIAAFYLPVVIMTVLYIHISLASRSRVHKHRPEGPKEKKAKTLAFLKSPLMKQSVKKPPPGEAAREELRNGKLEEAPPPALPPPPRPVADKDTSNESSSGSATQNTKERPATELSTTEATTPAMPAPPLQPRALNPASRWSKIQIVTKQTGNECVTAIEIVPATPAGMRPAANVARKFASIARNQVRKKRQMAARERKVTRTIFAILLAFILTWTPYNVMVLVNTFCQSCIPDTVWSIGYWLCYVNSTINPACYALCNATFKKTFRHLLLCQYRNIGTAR
# How it was run: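 assay system = HEK293 cells with M4 receptor and GIRK channels | medium = pH 7.3 thallium assay buffer | doses = 10 µM final, single point | timing = cells overnight at 37 °C, BTC-AM loading 1 h, reads 2 min total | signal = BTC-AM fluorescence, 1 Hz kinetic reads | read-out = post-addition slope, 15–24 s, of baseline-normalized fluorescence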
# [7] = blockers of RIG-like receptor reporter activation – cell-based, Sendai virus stimulus, luciferase, 10K MLSCN set, TLR/RLR signaling modifier project, primary screen (AID 602276;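 active = inhibition at or above 50% at 10 µM; inactive = inhibition below 50%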;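 also: firefly luciferase from ISG56 promoter only with Renilla not read in this screen; 0% = Sendai virus plus DMSO and 100% = medium plus DMSO without virus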); settings: HEK293 RL24 IRF3 luciferase reporter, at 10 µM, stronger effect = higher value
# [8] = TLR3 IRF3 reporter activation blockers – cell-based, poly I:C stimulus, luciferase, 10K MLSCN set, primary screen (AID 602277;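 active = inhibition of the reporter signal at or above 50%; inactive = inhibition below 50%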); settings: HEK293-TLR3 RL24 IRF3 luciferase reporter, at 10 µM, stronger effect = higher value
SMILES,cell count [1],inhibition [1],inhibition of aggregation [2],nuclei count [2] [%],inhibition [3],nuclei count [3] [%],fluorescence slope [4],NADPH fluorescence slope [5],fluorescence slope [6],inhibition [7],inhibition [8]
COc1ccc(OCC(=O)N2CCN(C(=O)c3cccs3)CC2)cc1,365,-7% (inactive),-31.2% (inactive),89,-51.4% (inactive),124,-0.57 (inactive),-5.4e-05 (inactive),0.00633 (inactive),21.2% (inactive),17.7% (inactive)
CNC(=O)Nc1cccc(C(F)(F)F)c1,299,-3.3% (inactive),-31% (inactive),97.6,-46.4% (inactive),130,-0.566 (inactive),-5.5e-05 (inactive),0.00624 (inactive),0.0526% (inactive),4.51% (inactive)
COc1ccc(/C(O)=C2/C(=O)C(=O)N(Cc3cccnc3)C2c2ccncc2)cc1F (centres undefined),574,-7.6% (inactive),-2.8% (inactive),106,-3.5% (inactive),117,-0.574 (inactive),-8.3e-05 (inactive),0.00672 (inactive),8.93% (inactive),16.5% (inactive)
Cn1c(=O)c2c(nc(SCc3nn[nH]n3)n2Cc2ccccc2F)n(C)c1=O,481,-9.5% (inactive),13.9% (inactive),81.9,-5.3% (inactive),96.9,-0.535 (inactive),4.4e-06 (inactive),0.00622 (inactive),15% (inactive),17.9% (inactive)
COC(=O)Cc1c(C)nc2nc(-c3ccccc3)[nH]n2c1=O,615,1.9% (inactive),18.9% (inactive),68,-15.7% (inactive),97.2,-0.474 (inactive),-9.1e-06 (inactive),0.00459 (inactive),0.882% (inactive),6.76% (inactive)
O=C1CN(c2ccccc2F)C(=O)CN1c1ccccc1F,330,-2.3% (inactive),-2.1% (inactive),97.5,-61.6% (inactive),89.8,-0.476 (inactive),-3.1e-05 (inactive),0.00583 (inactive),14.9% (inactive),14.3% (inactive)
CCCCOC(=O)Nc1nc2ccc(OC)cc2s1,743,-10.1% (inactive),7.1% (inactive),100,-29.1% (inactive),108,-0.324 (inactive),-5.1e-05 (inactive),0.00658 (inactive),-0.307% (inactive),-118% (inactive)
CCC(Oc1ccc2ccccc2c1)C(=O)O (centres undefined),666,-4% (inactive),-46.2% (inactive),129,-39.6% (inactive),137,-0.489 (inactive),6e-05 (inactive),0.00595 (inactive),-9.77% (inactive),-32.2% (inactive)
Cc1ccc(C(C)C)c(OCc2nnc(SCC(=O)Nc3ncc(C)s3)n2C)c1,663,0.5% (inactive),-35.5% (inactive),108,-36.3% (inactive),108,-0.545 (inactive),-3.2e-05 (inactive),0.00564 (inactive),9.43% (inactive),12.4% (inactive)
CCn1c(=O)cc(SCC(=O)N2CCOCC2)c2ccccc21,460,-1.2% (inactive),0.4% (inactive),115,-69.7% (inactive),120,-0.549 (inactive),-2.4e-05 (inactive),0.00553 (inactive),75.8% (active),51.3% (active)
CCC(C)c1ccc(NC(=O)C2CC2)cc1 (centres undefined),466,-11.6% (inactive),-13.6% (inactive),110,-74.9% (inactive),118,-0.569 (inactive),-4.3e-05 (inactive),0.00602 (inactive),-20.4% (inactive),-80.1% (inactive)
Cn1cc(CC(=O)Nc2cccc(C#N)c2)c2ccccc21,414,-0.7% (inactive),23.9% (inactive),83.5,13.7% (inactive),97.2,-0.47 (inactive),-1.8e-05 (inactive),0.00535 (inactive),3.88% (inactive),-0.551% (inactive)
COCCNC(=O)C(C)OC(=O)c1nsc(Cl)c1Cl (centres undefined),551,-8.3% (inactive),0.5% (inactive),101,-45.1% (inactive),115,-0.317 (inactive),1e-05 (inactive),0.00545 (inactive),-6.04% (inactive),-22% (inactive)
COc1ccc(N2CCN(C(=O)CSc3nnc4n3C(C)(C)Cc3ccccc3-4)CC2)cc1,548,7.7% (inactive),-9.9% (inactive),104,-14.4% (inactive),104,-0.572 (inactive),-3.1e-05 (inactive),0.00723 (inactive),4.92% (inactive),-6.84% (inactive)
COc1ccc(S(=O)(=O)N2CCN(C3CCCCCCC3)CC2)cc1,360,2% (inactive),5.1% (inactive),105,-8.4% (inactive),108,-0.533 (inactive),-5.6e-05 (inactive),0.00334 (inactive),16.2% (inactive),24.3% (inactive)
COC(=O)c1[nH]c(C)c(/C(O)=C2\C(=O)C(=O)N(CCN(C)C)C2c2ccccc2OC)c1C (centres undefined),472,-8% (inactive),10.7% (inactive),106,-33.4% (inactive),103,-0.326 (inactive),-1.8e-05 (inactive),0.00598 (inactive),-8.53% (inactive),2.66% (inactive)
O=C(c1ccco1)N1CCN(C(=O)c2ccc(Cn3cc(Br)cn3)o2)CC1,371,2.6% (inactive),9.6% (inactive),102,-21.6% (inactive),105,-0.456 (inactive),-4.2e-05 (inactive),0.00591 (inactive),13.3% (inactive),12.9% (inactive)
Cc1cnnc2c1-c1nonc1CC2,347,2% (inactive),-17.8% (inactive),109,5.6% (inactive),116,-0.529 (inactive),3.9e-05 (inactive),0.00506 (inactive),17.8% (inactive),14.6% (inactive)
CS(=O)(=O)Nc1ccc(C(=O)NCc2ccc3c(c2)OCO3)cc1,409,-5.7% (inactive),16.6% (inactive),66.5,-42.6% (inactive),108,-0.472 (inactive),-1.7e-05 (inactive),0.00561 (inactive),9.26% (inactive),4.21% (inactive)
